Data set [1] has as its system Mus musculus. As to the kind of experiment: Anticonvulsant activity in mouse CF1 albino assessed as inhibition of minimal electric shock-induced seizure at 50 mg/kg, ip after 0.5 hrs. Type of data set: functional, organism-based. Further details: dose 50 mg/kg. The method, boiled down:
(§1)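 6 Hz psychomotor seizure model in male CF-1 albino mice dosed i.p. Four mice per time point (0.25, 0.5, 1, 2, 4 h) received corneal-electrode current of 32 mA for 3 s. Untreated mice show a minimal clonic phase followed by stereotyped automatistic behaviour. Results given as number protected out of 4.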

For data set [2], the system named is Mus musculus. Put plainly: Anticonvulsant activity in mouse CF1 albino assessed as inhibition of minimal electric shock-induced seizure at 50 mg/kg, ip after 1 hr. The format is functional, organism-based. Further details: dose 50 mg/kg. The method, boiled down: as §1
Data set [3] has as its system Mus musculus. As to the kind of experiment: Anticonvulsant activity in mouse CF1 albino assessed as inhibition of minimal electric shock-induced seizure at 50 mg/kg, ip after 2 hrs. The format is functional, organism-based. Further details: dose 50 mg/kg. The procedure, abridged:
as §1

Data set [4] relates to Mus musculus. Put plainly: Anticonvulsant activity in mouse CF1 albino assessed as inhibition of minimal electric shock-induced seizure at 50 mg/kg, ip after 4 hrs. The format is functional, organism-based. Further details: dose 50 mg/kg. The procedure, abridged:
as §1

Data set [5] has as its system Mus musculus. As to the kind of experiment: Anticonvulsant activity in mouse CF1 albino assessed as inhibition of maximal electric shock-induced seizure at 300 mg/kg, ip after 4 hrs. The format is functional, organism-based. Further details: dose 300 mg/kg. The procedure, abridged: (§2)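 Male CF-1 albino mice (18–25 g); compound suspended in 0.5% methyl cellulose/water or PEG 200, given i.p. at 30, 100 and 300 mg/kg (0.01 mL/g). Tested 0.5 or 4 h after dosing. Protection = abolition of hind limb tonic extensor component of MES seizure.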

In data set [6] the test system is Mus musculus. Put plainly: Anticonvulsant activity in mouse CF1 albino assessed as inhibition of maximal electric shock-induced seizure at 300 mg/kg, ip after 0.5 hrs. Type of data set: functional, organism-based. Further details: dose 300 mg/kg. The procedure, abridged: as §2
In data set [7] the test system is Mus musculus. Put plainly: Anticonvulsant activity in ip dosed mouse CF1 albino assessed as inhibition of subcutaneous metrazole-induced seizure after 0.5 hrs. Type of data set: functional.
For data set [8], the system named is Mus musculus. As to the kind of experiment: Anticonvulsant activity in mouse CF1 albino assessed as inhibition of subcutaneous metrazole-induced seizure at 300 mg/kg, ip after 4 hrs. The format is functional, organism-based. Further details: dose 300 mg/kg.
The subject of data set [9] is Mus musculus. Put plainly: Neurotoxicity against mouse CF1 albino assessed as minimal motor impairment at 300 mg/kg, ip after 0.5 hrs by rotord test. The format is toxicity, organism-based. Further details: dose 300 mg/kg, route intraperitoneal. Conditions: in vivo. The method, boiled down: (§3)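 Rotorod minimal motor impairment in male CF-1 albino mice (18–25 g) after i.p. dosing at 30, 100 or 300 mg/kg in 0.5% methyl cellulose/water or PEG 200. Mice placed on a rod rotating at 6 rpm at 0.5 or 4 h. Value is minimum dose causing impairment in at least one mouse.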

Data set [10] deals with Mus musculus. As to the kind of experiment: Neurotoxicity against mouse CF1 albino assessed as minimal motor impairment at 300 mg/kg, ip after 4 hrs by rotord test. The format is toxicity, organism-based. Further details: dose 300 mg/kg, route intraperitoneal. Conditions: in vivo. The method, boiled down: as §3
The subject of data set [11] is Mus musculus. As to the kind of experiment: Anticonvulsant activity in mouse CF1 albino assessed as inhibition of minimal electric shock-induced seizure at 100 mg/kg, ip after 4 hrs. The format is functional, organism-based. Further details: dose 100 mg/kg. The procedure, abridged:
as §1

For data set [12], the system named is Mus musculus. As to the kind of experiment: Anticonvulsant activity in mouse CF1 albino assessed as inhibition of minimal electric shock-induced seizure at 50 mg/kg, ip after 0.25 hrs. The format is functional, organism-based. Further details: dose 50 mg/kg. The method, boiled down:
as §1

Data set [13] has as its system Mus musculus. Put plainly: Anticonvulsant activity in mouse CF1 albino assessed as inhibition of minimal electric shock-induced seizure at 30 mg/kg, ip after 2 hrs. Further details: dose 30 mg/kg. The format is functional, organism-based. The procedure, abridged:
as §1

Data set [14] relates to Mus musculus. Put plainly: Anticonvulsant activity in mouse CF1 albino assessed as inhibition of minimal electric shock-induced seizure at 30 mg/kg, ip after 4 hrs. Type of data set: functional, organism-based. Further details: dose 30 mg/kg. The procedure, abridged:
as §1

Data set [15] has as its system Mus musculus. As to the kind of experiment: Anticonvulsant activity in mouse CF1 albino assessed as inhibition of subcutaneous metrazole-induced seizure at 300 mg/kg, ip after 0.5 hrs. The format is functional, organism-based. Further details: dose 300 mg/kg.
Data set [16] concerns Mus musculus. Put plainly: Anticonvulsant activity in ip dosed mouse CF1 albino assessed as inhibition of maximal electric shock-induced seizure after 0.5 hrs. Type of data set: functional. The method, boiled down: as §2
The subject of data set [17] is Mus musculus. As to the kind of experiment: Anticonvulsant activity in mouse CF1 albino assessed as inhibition of minimal electric shock-induced seizure at 30 mg/kg, ip after 0.25 hrs. The format is functional, organism-based. Further details: dose 30 mg/kg. The method, boiled down:
as §1

In data set [18] the test system is Mus musculus. Put plainly: Anticonvulsant activity in mouse CF1 albino assessed as inhibition of minimal electric shock-induced seizure at 30 mg/kg, ip after 0.5 hrs. Further details: dose 30 mg/kg. Type of data set: functional, organism-based. The procedure, abridged:
as §1

For data set [19], the system named is Mus musculus. Put plainly: Anticonvulsant activity in mouse CF1 albino assessed as inhibition of minimal electric shock-induced seizure at 30 mg/kg, ip after 1 hr. The format is functional, organism-based. Further details: dose 30 mg/kg. The procedure, abridged:
as §1

Data set [20] relates to Mus musculus. As to the kind of experiment: Anticonvulsant activity in ip dosed mouse CF1 albino assessed as inhibition of subcutaneous metrazole-induced seizure after 4 hrs. The format is functional.
In data set [21] the test system is Mus musculus. As to the kind of experiment: Anticonvulsant activity in mouse CF1 albino assessed as inhibition of minimal electric shock-induced seizure at 60 mg/kg, ip after 0.25 hrs. Type of data set: functional, organism-based. Further details: dose 60 mg/kg. The procedure, abridged:
as §1

Data set [22] has as its system Mus musculus. Put plainly: Anticonvulsant activity in mouse CF1 albino assessed as inhibition of minimal electric shock-induced seizure at 60 mg/kg, ip after 0.5 hrs. The format is functional, organism-based. Further details: dose 60 mg/kg. The procedure, abridged:
as §1

Data set [23] has as its system Mus musculus. As to the kind of experiment: Anticonvulsant activity in mouse CF1 albino assessed as inhibition of minimal electric shock-induced seizure at 60 mg/kg, ip after 1 hr. Type of data set: functional, organism-based. Further details: dose 60 mg/kg. The method, boiled down: as §1
Data set [24] concerns Mus musculus. Put plainly: Anticonvulsant activity in mouse CF1 albino assessed as inhibition of minimal electric shock-induced seizure at 60 mg/kg, ip after 2 hrs. The format is functional, organism-based. Further details: dose 60 mg/kg. The procedure, abridged:
as §1

The test system of data set [25] is Mus musculus. Put plainly: Anticonvulsant activity in mouse CF1 albino assessed as inhibition of minimal electric shock-induced seizure at 60 mg/kg, ip after 4 hrs. Type of data set: functional, organism-based. Further details: dose 60 mg/kg. The procedure, abridged:
as §1

Data set [26] relates to Mus musculus. Put plainly: Anticonvulsant activity in mouse CF1 albino assessed as inhibition of minimal electric shock-induced seizure at 100 mg/kg, ip after 0.25 hrs. Type of data set: functional, organism-based. Further details: dose 100 mg/kg. The method, boiled down:
as §1

For data set [27], the system named is Mus musculus. Put plainly: Anticonvulsant activity in mouse CF1 albino assessed as inhibition of minimal electric shock-induced seizure at 100 mg/kg, ip after 0.5 hrs. The format is functional, organism-based. Further details: dose 100 mg/kg. The procedure, abridged: as §1
The test system of data set [28] is Mus musculus. Put plainly: Anticonvulsant activity in mouse CF1 albino assessed as inhibition of minimal electric shock-induced seizure at 100 mg/kg, ip after 1 hr. Type of data set: functional, organism-based. Further details: dose 100 mg/kg. The method, boiled down: as §1

The text below walks through data of ChEMBL document CHEMBL1155262, “A new class of anticonvulsants possessing 6 Hz activity: 3,4-dialkyloxy thiophene bishydrazones” (Eur J Med Chem, 2009).

Activity calls are given as the source filed them. No cut-off for these calls is given here.

In the case of `CCCCCCCOc1c(C(=O)N/N=C/c2ccccc2)sc(C(=O)N/N=C/c2ccccc2)c1OCCCCCCC`, the result in data set [1], in data set [2], in data set [3], in data set [4], in data set [5] and in [6] was inactive. Besides, the result in data set [8], in data set [11] and in data set [12] was inactive. Besides, the Activity in data set [7] was 300 mg/kg; in data set [9], “Not Active”; in data set [10], “Not Active”.

With `C/C(=N\NC(=O)c1sc(C(=O)N/N=C(\C)c2cccs2)c2c1OCCO2)c1cccs1`, the outcome in [13], in data set [14], in [15], in data set [5], in data set [8] and in data set [11] was inactive. Also, the Activity in [16] was 300 mg/kg; in data set [9] it was “Not Active”; in data set [10] it was “Not Active”.

Consider `O=C(N/N=C/c1ccccc1)c1sc(C(=O)N/N=C/c2ccccc2)c(OCc2ccccc2)c1OCc1ccccc1`, for which the result in data set [17], in [18], in data set [19], in data set [13], in [15] and in [5] was inactive. In addition, the Activity in data set [16] is 300 mg/kg; in [20], 300 mg/kg; in [9], “Not Active”; in data set [10], “Not Active”.

In the case of `CCCCCCCOc1c(C(=O)N/N=C/c2ccc([N+](=O)[O-])cc2)sc(C(=O)N/N=C/c2ccc([N+](=O)[O-])cc2)c1OCCCCCCC`, the result in data set [21], in data set [22], in data set [23], in data set [24], in data set [25] and in data set [26] was inactive. Moreover, the result in data set [28] and in data set [11] was inactive. In data set [27], the result was Active.

In the case of `O=C(N/N=C/c1ccc2c(c1)Cc1ccccc1-2)c1sc(C(=O)N/N=C/c2ccc3c(c2)Cc2ccccc2-3)c2c1OCCO2`, the outcome in data set [5], in data set [6] and in [8] was inactive. The Activity is 300 mg/kg in data set [7], “Not Active” in data set [9] and “Not Active” in data set [10].
